Results from PubChem BioAssay AID588830 (Broad Institute, 2011).
Calls of active or inactive are those of the source.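 Rule for the calls: active = fitted IC50 for falling signal at or below ten times the top tested dose; inconclusive = flat fit with 30 to 70% signal loss, or poor fit; inactive = the rest.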

experiment: ATP-based viability of SR-BI CHO cells – cell-based, CellTiter-Glo luminescence, 3 h, dry powder, cytotoxicity control for SR-BI HDL uptake inhibitor project, dose response (AID 588830); conditions: ldlA[mSR-BI] CHO cells viability, CellTiter-Glo ATP, 3 h; at 30 µM (top of the series)
Procedure, shortened: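 Test system – ldlA[mSR-BI] cells, scavenger receptor B1-expressing line · Buffer or medium – PSG and 10% FCS in Ham's F12 · Compound dosing – 8-concentration series per compound, added by pin transfer · Times – 3 h at 37 °C, then 10 min with reagent · Measured by – luminescence of cellular ATP via Cell Titer Glo reagent · Measure – cytotoxicity IC50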

Row | SMILES | activity change, negative = cytotoxicity
1 | C[C@H]1CN([C@@H](C)CO)C(=O)c2cc(NC(=O)Cc3cn(C)c4ccccc34)ccc2O[C@H]1CN(C)S(=O)(=O)c1ccc(F)cc1 | -1.92% (inactive)

same assay, conditions: ldlA[mSR-BI] CHO cells viability, CellTiter-Glo ATP, 3 h; at 35 µM (top of the series)

Row | SMILES | activity change, negative = cytotoxicity
2 | CCc1cc2cc3c(cc2nc1SCC(=O)OC(C)C)OCO3 | -2% (inactive)
3 | C[C@H]1CN([C@@H](C)CO)C(=O)c2cccc(NC(=O)Nc3ccccc3)c2O[C@@H]1CN(C)Cc1ccccc1 | 0.984% (inactive)
4 | O=C(Nc1ccc(-c2nc3ccc(NC(=O)c4ccccc4[N+](=O)[O-])cc3[nH]2)cc1)c1ccccc1[N+](=O)[O-] | 6.32% (inactive)
5 | C[C@H](CO)N1C[C@H](C)[C@H](CN(C)S(=O)(=O)c2ccc(F)cc2)Oc2ccc(NS(C)(=O)=O)cc2C1=O | -6.43% (inactive)
6 | O=C(Nc1ccc(-c2nc3cc(NC(=O)c4ccccc4[N+](=O)[O-])ccc3o2)cc1)c1ccccc1[N+](=O)[O-] | 1.25% (inactive)
7 | C[C@H](CO)N1C[C@H](C)[C@H](CN(C)S(=O)(=O)c2ccc(F)cc2)Oc2ccc(NC(=O)Cc3ccccc3)cc2C1=O | -1.65% (inactive)
8 | Cc1ccccc1NC(=O)NCC1CCN(c2ccc(S(=O)(=O)N3CCOCC3)cc2)CC1 | -8.7% (inactive)
9 | O=C(Nc1cccc(NC(=O)c2cc([N+](=O)[O-])ccc2Cl)n1)c1cc([N+](=O)[O-])ccc1Cl | -7.2% (inactive)
10 | O=C(Nc1ccc(-c2nc3ccc(NC(=O)c4ccc(Cl)cc4)cc3[nH]2)cc1)c1ccc(Cl)cc1 | 3.4% (inactive)
11 | C[C@H]1CN([C@@H](C)CO)C(=O)c2cccc(NC(=O)Nc3ccccc3)c2O[C@@H]1CN(C)Cc1ccc(Cl)c(Cl)c1 | -15.5% (inactive)
12 | CCn1c(COc2c(C)cccc2C)nnc1SCC(=O)N1CCN(c2ccccc2)CC1 | -9.72% (inactive)
13 | C[C@@H]1CN([C@H](C)CO)C(=O)c2cc(NC(=O)Cc3cn(C)c4ccccc34)ccc2O[C@H]1CN(C)C(=O)Nc1ccc(F)cc1 | 4.57% (inactive)
14 | C[C@H]1CN([C@@H](C)CO)C(=O)c2cccc(NC(=O)Nc3ccc(F)cc3)c2O[C@@H]1CN(C)Cc1ccc(Cl)c(Cl)c1 | -26.7% (inactive)
15 | Nc1ccc(C(=O)Nc2ccc(-c3nc4ccc(NC(=O)c5ccc(N)cc5)cc4[nH]3)cc2)cc1 | 7.17% (inactive)
16 | O=C(Nc1ccc(-c2nc3cc(NC(=O)c4ccccc4Cl)ccc3o2)cc1)c1ccccc1Cl | 11.9% (inactive)
17 | C[C@H]1CN([C@@H](C)CO)C(=O)c2cccc(NS(C)(=O)=O)c2O[C@@H]1CN(C)Cc1ccc(Cl)c(Cl)c1 | 1.6% (inactive)
18 | O=C(Nc1cc(Cl)ccc1Cl)c1cc(Br)ccc1NS(=O)(=O)c1ccc(Cl)c([N+](=O)[O-])c1 | -11.2% (inactive)
19 | Cc1cc(C)n(CC(=O)NC2CCCc3c2cnn3-c2ccc(C)c(C)c2)n1 (configuration not stated) | -4.16% (inactive)
20 | O=C(Nc1cc(C(F)(F)F)ccc1Cl)c1ccccc1NS(=O)(=O)c1ccc(Cl)cc1 | -7.07% (inactive)
21 | CCOC(=O)Nc1cccc(NC(=O)c2cc(OC)cc(OC)c2)c1 | -7.68% (inactive)
22 | C[C@@H]1CN([C@H](C)CO)C(=O)c2cc(NC(=O)Cc3cn(C)c4ccccc34)ccc2O[C@@H]1CN(C)S(=O)(=O)c1ccc(F)cc1 | 2.73% (inactive)
23 | O=C(Nc1ccccc1)c1ccccc1NS(=O)(=O)c1ccc(Cl)cc1 | -7.39% (inactive)
24 | C[C@@H]1CN([C@H](C)CO)C(=O)c2cc(NC(=O)Cc3cn(C)c4ccccc34)ccc2O[C@H]1CN(C)S(=O)(=O)c1ccccc1 | 1.08% (inactive)

Row | SMILES | activity change, negative = cytotoxicity
25 | C[C@H]1CN([C@@H](C)CO)C(=O)c2cc(NC(=O)Nc3ccccc3)ccc2O[C@@H]1CN(C)Cc1ccc(Cl)c(Cl)c1 | -3.67% (inactive)
26 | CC(OC(=O)c1cccc(NS(C)(=O)=O)c1)C(=O)Nc1ccc(N2CCOCC2)cc1 (configuration not stated) | -7.82% (inactive)
27 | C[C@@H]1CN([C@@H](C)CO)C(=O)c2cc(NC(=O)Cc3cn(C)c4ccccc34)ccc2O[C@@H]1CN(C)S(=O)(=O)c1ccc(F)cc1 | 2.84% (inactive)
28 | C[C@H](CO)N1C[C@H](C)[C@@H](CN(C)S(=O)(=O)c2ccc(F)cc2)Oc2ccc(NC(=O)Cc3cn(C)c4ccccc34)cc2C1=O | -0.528% (inactive)
29 | CC(C)NC(=O)Nc1cccc2c1O[C@H](CN(C)Cc1ccc(Cl)c(Cl)c1)[C@@H](C)CN([C@@H](C)CO)C2=O | 3.31% (inactive)
30 | C[C@@H]1CN([C@H](C)CO)C(=O)c2cc(NC(=O)Cc3cn(C)c4ccccc34)ccc2O[C@H]1CN(C)S(=O)(=O)c1ccc(Cl)cc1 | -0.219% (inactive)
31 | C[C@@H]1CN([C@@H](C)CO)C(=O)c2cc(NC(=O)Cc3cn(C)c4ccccc34)ccc2O[C@H]1CN(C)S(=O)(=O)c1ccc(F)cc1 | -8.52% (inactive)
32 | C[C@@H]1CN([C@H](C)CO)C(=O)Cc2cc(NC(=O)Cc3cn(C)c4ccccc34)ccc2O[C@H]1CN(C)S(=O)(=O)c1ccc(F)cc1 | 1.4% (inactive)
33 | CC(C)(C)NC(=O)N1CCN(c2ncccc2C(F)(F)F)CC1 | -3.5% (inactive)
34 | C[C@@H]1CN([C@H](C)CO)C(=O)c2cc(NC(=O)Cc3cn(C)c4ccccc34)ccc2O[C@H]1CN(C)S(=O)(=O)c1ccc(F)cc1 | 1.06% (inactive)
35 | COc1ccc(-c2nnn(CC(=O)N(C3CCCCC3)C(C)C(=O)NC3CCCC3)n2)cc1OC (configuration not stated) | -4.74% (inactive)
36 | Cc1cc(SC(C)C(=O)Nc2ncc(Cl)cc2Cl)nc2ccccc12 (configuration not stated) | -10.7% (inactive)
37 | C[C@H](CO)N1C[C@H](C)[C@H](CN(C)S(=O)(=O)c2ccc(F)cc2)Oc2ccc(NC(=O)CCC(F)(F)F)cc2C1=O | -1.99% (inactive)
38 | COc1cccc(-c2csc(N3CCN(C(=S)Nc4cccc(Cl)c4)CC3)n2)c1 | -9.99% (inactive)
39 | CNC[C@@H]1Oc2ccc(NC(=O)Cc3cn(C)c4ccccc34)cc2C(=O)N([C@H](C)CO)C[C@H]1C | -4.04% (inactive)
40 | O=C(Nc1ccc(Cl)cc1C(=O)c1ccc(Cl)cc1)c1cc(Br)ccc1NS(=O)(=O)c1ccc(Cl)cc1 | -10% (inactive)
41 | CCc1sc(N2C(=O)C3C4CCC(C4=C(C)C)C3C2=O)nc1-c1ccccc1 (configuration not stated) | -2.48% (inactive)
42 | C[C@H](CO)N1C[C@H](C)[C@H](CN(C)S(=O)(=O)c2ccc(F)cc2)Oc2ccc(NC(=O)Cc3cn(C)c4ccccc34)cc2C1=O | -10% (inactive)
43 | O=C(Nc1ccccc1Cl)c1ccccc1NS(=O)(=O)c1ccccc1 | -1.11% (inactive)
44 | CCOC(=O)N1CCC(NC(=O)c2ccc3c(c2)N(Cc2ccc(F)cc2)CCS3)CC1 | -4.76% (inactive)
45 | C[C@H]1CN([C@@H](C)CO)C(=O)c2cccc(NC(=O)Nc3ccccc3)c2O[C@@H]1CN(C)C | -1.76% (inactive)
46 | CCC(=O)N1CCc2cc(-c3csc(NC(=O)c4ccco4)n3)ccc21 | -8.77% (inactive)

same assay, conditions: ldlA[mSR-BI] CHO cells viability, CellTiter-Glo ATP, 3 h; at 68 µM (top of the series)

Row | SMILES | activity change, negative = cytotoxicity
47 | CCOc1ccc(NC(=O)CN2CCN(CC(=O)Nc3cc(OC)cc(OC)c3)CC2)cc1 | -11.7% (inactive)
